The source made the active and inactive calls. The calls are words filed in the database; no cut-off is given here.
Columns and labels:
[1] = Antiproliferative activity against mouse L929 cells; assay type: cell-based
[2] = system: K562; assay: Antiproliferative activity against human K562 cells; assay type: functional
[3] = system: HeLa; assay: Cytotoxicity against human HeLa cells; assay type: functional; settings: for CC50: Homo sapiens, HeLa
Summary of the method: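 HeLa Ohio cells grown 2 days to confluent monolayers, then growth medium replaced with nine 2-fold compound dilutions in test medium. Incubated 72 h at 37 °C, 5% CO2. Cells fixed, washed and stained, with OD read at 660 nm. Viability taken as % of six untreated controls. CC50 calculated from the mean dose–response curve of two assays.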

[4] = system: Remotididymella destructiva; assay: Induction of pigment formation in Phoma destructiva at 1.7 mM; assay type: functional, organism-based
Summary of the method: (§1)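 Phoma destructiva vegetative mycelium grown on malt agar plates (malt extract, glucose, yeast extract, (NH4)2SO4, pH 6.0), set up like an agar-well diffusion assay. 50 µL of purified metabolite placed in 9 mm agar wells. Plates incubated for three days, then scored visually for changes in pigment and aerial mycelium formation.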

[5] = system: Remotididymella destructiva; assay: Induction of morphogenesis in Phoma destructiva at 1.7 mM; assay type: functional, organism-based; summary of the method: as §1

GI50 [2]	Structure (SMILES)	GI50 [1]	CC10 [3]	CC50 [3]	Activity [4]	Activity [5]
52.7 µM	CC(=O)O[C@@H]1[C@H](O)[C@H](OCCCCCCCCCCCCCCC(C)C(=O)C2=C(O)N(C)C(C)C2=O)O[C@H](CO)[C@H]1O (stereo partly drawn)	71.1 µM	26.2 µM	44.2 µM		
> 90 µM	CC(CCCCCCCCCCCCCCO[C@@H]1O[C@H](CO)[C@@H](O)[C@H](O)[C@@H]1O)C(=O)C1=C(O)N(C)C(C)C1=O (stereo partly drawn)	> 90 µM	51.3 µM	> 90 µM		
33.7 µM	CC(=O)OC[C@H]1O[C@@H](OCCCCCCCCCCCCCCC(C)C(=O)C2=C(O)N(C)C(C)C2=O)[C@@H](O)[C@@H](O)[C@@H]1O (stereo partly drawn) [EPICOCCAMIDE C]	57.2 µM	13.6 µM	29 µM		
33.3 µM	CC(CCCCCCCCCCCCCCCCO[C@@H]1O[C@H](CO)[C@@H](O)[C@H](O)[C@@H]1O)C(=O)C1=C(O)N(C)C(C)C1=O (stereo partly drawn) [EPICOCCAMIDE D]	50.5 µM	11.6 µM	17 µM	Active	Active

Source: ChEMBL document CHEMBL1141335, “Epicoccamides B-D, glycosylated tetramic acid derivatives from an Epicoccum sp. associated with the tree fungus Pholiota squarrosa” (J Nat Prod, 2007)
